Results taken from paper PMC4160068 (ACS chemical biology, 2014).

Legend:
PKCδ = PKCδ (Homo sapiens, UniProt Q05655); experiment: In vitro kinase assay, PKCδ; assay type: biochemical
[1] = system: normal primary cells or cell lines; conditions: at the concentrations employed herein; cited from earlier work
[2] = system: cancer cells with activation of RAS or RAS signaling; experiment: "Ras-specific" cytotoxicity
mice = conditions: administered orally or intraperitoneally to mice; cited from earlier work
SBcl2 melanoma cells = experiment: Clonogenic colony assay; assay type: cell-based; conditions: SBcl2, 1 µM, 48 hr of drug exposure, then 8 days without inhibitor
Method in brief: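 SBcl2 cells exposed to test compound at 1 µM for 0, 12, 24 or 48 hr. Equal numbers of viable cells from each condition then replated at low density and grown 8 days in inhibitor-free medium. Colony-forming ability compared across exposure times.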

[3] = cited from earlier work
[4] = system: melanoma cell lines with NRAS mutations (SBcl2, FM6, SKMEL2, WM1366, WM1361A, WM852); experiment: MTS cell survival assay in NRAS-mutant melanoma lines; assay type: cell-based; conditions: 24, 48, 72 hr
Method in brief: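 Cell lines carrying NRAS Q61 mutations (SBcl2, FM6, SKMEL2, WM1366, WM1361A, WM852) exposed to test compounds at 2 or 5 µM, or 0.2 or 0.5 µM (0.1 and 2 µM also in SBcl2). MTS read at 24, 48 and 72 hr. Controls: DMSO vehicle and 2 µM negative control compound. Mean of triplicates ± SD; p versus DMSO at 72 hr.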

[5] = system: caspase 3/7 in SBcl2 cells; experiment: Caspase 3/7 activity assay; assay type: cell-based; conditions: SBcl2, 5 µM, 24 hr
SBcl2 cells = experiment: DNA fragmentation; assay type: cell-based; conditions: 24 hr
Method in brief: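 SBcl2 cells treated 24 hr with test compound (5 or 0.5 µM) alone, or at 0.5 µM together with pan-caspase inhibitor Z-VAD-FMK (100 µM). Sub-G1 (fragmented DNA) fraction measured by flow cytometry. Mean of duplicates with SD.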

[6] = system: A375 and SKMEL5 parental cells; experiment: MTS viability of parental BRAF-mutant melanoma cells under PLX4032; assay type: cell-based; conditions: concentrations in which PLX-R derivative lines grew
[7] = system: MKK4-JNK-H2AX pathway in SBcl2 cells; experiment: Immunoblot analysis of JNK pathway signaling; assay type: cell-based; conditions: pre-treatment 50 µM, data not shown

Chain of PKCδ (Q05655 whole entry): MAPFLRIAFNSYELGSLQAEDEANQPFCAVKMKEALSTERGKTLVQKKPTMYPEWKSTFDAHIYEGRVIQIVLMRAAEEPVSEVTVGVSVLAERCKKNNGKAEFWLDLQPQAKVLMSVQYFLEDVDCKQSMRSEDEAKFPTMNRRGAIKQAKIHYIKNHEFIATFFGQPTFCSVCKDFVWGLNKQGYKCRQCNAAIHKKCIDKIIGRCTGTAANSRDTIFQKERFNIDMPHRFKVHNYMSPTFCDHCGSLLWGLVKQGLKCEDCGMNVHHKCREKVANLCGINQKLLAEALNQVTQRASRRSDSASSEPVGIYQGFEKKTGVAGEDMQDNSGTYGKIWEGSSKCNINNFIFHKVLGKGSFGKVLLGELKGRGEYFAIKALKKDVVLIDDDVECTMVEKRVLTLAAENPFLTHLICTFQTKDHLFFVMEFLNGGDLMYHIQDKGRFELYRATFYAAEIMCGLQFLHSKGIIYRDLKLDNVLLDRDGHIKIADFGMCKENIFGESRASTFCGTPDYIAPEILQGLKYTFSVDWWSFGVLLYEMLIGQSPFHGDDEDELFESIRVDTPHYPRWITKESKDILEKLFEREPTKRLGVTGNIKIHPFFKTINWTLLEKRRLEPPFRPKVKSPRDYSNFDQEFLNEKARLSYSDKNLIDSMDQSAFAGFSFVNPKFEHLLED

In the case of `CC(=O)c1c(O)c(C)c(O)c(Cc2c(O)c3c(c(C(=O)/C=C/c4ccccc4)c2O)OC(C)(C)C=C3)c1O` [Rottlerin, rottlerin], the IC50 (PKCδ; PKCδ IC50, in vitro kinase assay) is listed as 3 to 5 µM, the “PKCδ/PKCα Selectivity” value (PKCδ; PKCδ over PKCα) is listed as 28-fold and the “Cytostatic or cytotoxic effect on normal cells” value [1] is listed as “not cytostatic or cytotoxic”. For the same molecule, the “"Ras-specific" Cytotoxicity” value [2] was 3 to 5 µM, the Tolerability (mice) was “well-tolerated” and the “Reduction in the number of colonies” value (SBcl2 melanoma cells) was “approximately 40 fold”. For the same molecule, the Aqueous solubility [3] was “moderate”, the “Cell proliferation (MTS)” value ([4]; 2 µM) was “intermediate inhibitory effects” and the “Cell proliferation (MTS)” value ([4]; 5 µM) was “consistently inhibited proliferation of all cell lines”. The “Increase in caspase 3/7 activity vs vehicle (DMSO)” value [5] was 5 fold and the “Proportion of sub-G1 population (fragmented DNA)” value (SBcl2 cells; SBcl2, 5 µM) was “significantly higher”.
In the case of `CCCS(=O)(=O)Nc1ccc(F)c(C(=O)c2c[nH]c3ncc(-c4ccc(Cl)cc4)cc23)c1F` [PLX4032, vemurafenib], the “Cytotoxicity to parental cells” value [6] is reported as “cytotoxic”.
With “carbobenzoxy-valyl-alanyl-aspartyl-[Omethyl]-fluoromethylketone [Z-VAD-FMK]” the “B106-induced caspase 3 cleavage (immunoblot)” value [7] was “prevented” and the “B106-induced DNA fragmentation” value (SBcl2 cells; SBcl2 pretreated with 100 µM, B106 0.5 µM) was “significantly abrogated”.
